In the RNAGym collection of RNA variant scans (doi:10.1038/s41586-018-0170-7):

B1: tRNA (parent)
chain: GUUCCGUUGGCGUAAUGGUAACGCGUCUCCCUCCUAAGGAGAAGACUGCGGGUUCGAGUCCCGUACGGAACG

Variants of: B1
Assay: yeast fitness, log relative to wild type (ln ratio); higher = fitter; tRNA-Arg(CCU), competitive growth, 37 C, 1 M NaCl
Outline: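 Fitness is the natural log of a genotype's generation count divided by that of the wild type. A combinatorial library of tRNA-Arg(CCU) variants sat on a HIS3 centromeric plasmid in BY4742 lacking the chromosomal gene, from two independent transformations. Pools grew 4 generations in SC-HIS at 30 °C, then ~6.5 generations (~26.5 h) in SC-HIS 1M NaCl at 37 °C, with three outputs per input. Generations came from OD-scaled log2 output/input frequency, inverse-variance weighted across replicates, with variants counted by 125 bp paired-end Illumina sequencing.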

Variant	yeast fitness (ln)
G1A U2G G6U A43C C66U A69G A70U C71U	-0.4
G1A U2G G6U A43C C46U C66U A69G C71U	-0.393
G1A U2G G6A C27U A43C C46U A70G C71U	-0.405
G1A U2G G6U C27U A43C A69G A70G	-0.326
G1A U2G G6U C27U A43C A69G A70U	-0.454
G1A U2G G6U A43C C46U C66A C71U	-0.234
G1A U2G G6A C27U C46U C66U A70U	-0.28
G1A U2G G6A C27U C46U C66U A70G	-0.194
G1A U2G G6U A70G C71U	-0.256
G1A U2G G6U A43C C46U A69G A70G	-0.334
G1A U2G G6U A43C C46U A69G A70U	-0.354
G1A U2G G6A C27U A43C A70G C71U	-0.344
G1A U2G G6A C27U A43C C46U A69G C71U	-0.283
G1A U2G C66U C71U	-0.201
G1A U2G G6A A43C C46U C66A A69G A70U C71U	-0.286
G1A U2G G6U C27U A43C C66A A70U C71U	-0.433
G1A U2G G6A C66A A70U C71U	-0.119
G1A U2G G6U C27U A43C	-0.3
G1A U2G G6U A43C A69G A70G	-0.277
G1A U2G G6U A43C A69G A70U	-0.456
G1A U2G G6A C27U A43C C66U A70G C71U	-0.479

Variant	yeast fitness (ln)
G1A U2G G6A C27U C46U C66A A70G C71U	-0.282
G1A U2G G6U C27U A43C C66U A69G C71U	-0.764
G1A U2G G6A A70G	-0.16
G1A U2G G6A A70U	-0.0829
G1A U2G G6A C27U C66U A69G A70U C71U	-0.479
G1A U2G G6U C27U A43C C46U C66U A70U	-0.383
G1A U2G G6U C27U A43C C46U C66U A70G	-0.564
G1A U2G G6U C27U A43C C46U C66U A70G C71U	-0.466
G1A U2G G6U C27U	-0.148
G1A U2G G6A C27U C46U A70U C71U	-0.15
G1A U2G G6U C27U C46U A70G C71U	-0.368
G1A U2G G6A A43C C46U A69G C71U	-0.206
G1A U2G G6A A43C C66U A69G A70G C71U	-0.612
G1A U2G G6U C27U A43C A70U	-0.338
G1A U2G G6U C27U A43C A70G	-0.419
G1A U2G G6A C27U A43C A69G A70G C71U	-0.354
G1A U2G G6A C46U C66U A69G A70G C71U	-0.413
G1A U2G G6U A43C C46U C66U A69G A70G C71U	-0.371
G1A U2G G6A C27U A70G	-0.339
G1A U2G G6A C27U A70U	-0.24
G1A U2G G6A A43C C46U C66U A69G A70U C71U	-0.425

Variant	yeast fitness (ln)
G1A U2G G6A A43C A69G A70U C71U	-0.411
G1A U2G G6U C27U A43C C66U A69G A70U C71U	-0.54
G1A U2G G6U C27U A43C C66A	-0.171
G1A U2G G6U C27U A43C C46U A69G C71U	-0.39
G1A U2G G6A C27U A43C C46U	-0.242
G1A U2G G6U C27U C46U A70U	-0.217
G1A U2G G6U C27U C46U A70G	-0.274
G1A U2G G6A A43C	-0.238
G1A U2G G6A A70G C71U	-0.172
G1A U2G G6A A43C C66U A70U C71U	-0.443
G1A U2G G6A A43C A70G C71U	-0.224
G1A U2G G6A C46U C66U A70U	-0.251
G1A U2G G6A C46U C66U A70G	-0.11
G1A U2G G6A C27U A43C A70U	-0.26
G1A U2G G6A C27U A43C A70G	-0.381
G1A U2G G6A C27U A43C C46U C66U A69G A70G C71U	-0.433
G1A U2G G6U C27U A69G A70G C71U	-0.448
G1A U2G G6A C71U	-0.136
G1A U2G G6A C27U A43C C66U	-0.348
G1A U2G G6U A43C A70G C71U	-0.323
G1A U2G G6A C66U C71U	-0.146

Variant	yeast fitness (ln)
G1A U2G G6U A43C	-0.257
G1A U2G G6A C27U C66A A70U	-0.129
G1A U2G G6A C27U C66A A70G	-0.296
G1A U2G G6A C27U A43C C66U A69G A70G C71U	-0.563
G1A U2G G6A C27U A43C C46U C66A A69G C71U	-0.275
G1A U2G G6U A43C C46U C66A A69G A70G C71U	-0.378
G1A U2G G6U C27U A43C C46U A69G A70G	-0.192
G1A U2G G6U C27U A43C C46U A69G A70U	-0.463
G1A U2G G6A C46U C66U A69G A70G	-0.18
G1A U2G G6A C46U C66U A69G A70U	-0.383
G1A U2G G6U A43C C66A A70U C71U	-0.387
G1A U2G G6U C27U C46U A70U C71U	-0.242
G1A U2G G6A C27U A43C C46U A69G A70G C71U	-0.424
G1A U2G G6A C27U C46U A70G C71U	-0.244
G1A U2G G6U C27U A69G C71U	-0.274
G1A U2G G6U A43C C66A A69G A70U C71U	-0.351
G1A U2G G6U C27U A43C C71U	-0.329
G1A U2G G6A A43C C46U C66A A70U C71U	-0.282
G1A U2G G6A A43C C46U C66U A69G A70G C71U	-0.206
G1A U2G G6A C46U A69G C71U	-0.193
G1A U2G G6U C27U A69G A70U C71U	-0.404
